Measurements from BindingDB's records for doi:10.1021/jm9009229 (University of California, 2010).

target: Cruzipain (Trypanosoma cruzi, UniProt P25779); assay: Inhibition of Trypanosoma cruzi cruzain preincubated for 5 mins before substrate addition in presence of 0.01% Triton X-100
Method in brief: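 Cruzain IC50s were measured from dose-response curves with Triton X-100 in the assay buffer at either 0.01% or 0.001%. At 0.001% Triton, some runs included pre-incubation with BSA.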

Sequence of Cruzipain (P25779 whole entry): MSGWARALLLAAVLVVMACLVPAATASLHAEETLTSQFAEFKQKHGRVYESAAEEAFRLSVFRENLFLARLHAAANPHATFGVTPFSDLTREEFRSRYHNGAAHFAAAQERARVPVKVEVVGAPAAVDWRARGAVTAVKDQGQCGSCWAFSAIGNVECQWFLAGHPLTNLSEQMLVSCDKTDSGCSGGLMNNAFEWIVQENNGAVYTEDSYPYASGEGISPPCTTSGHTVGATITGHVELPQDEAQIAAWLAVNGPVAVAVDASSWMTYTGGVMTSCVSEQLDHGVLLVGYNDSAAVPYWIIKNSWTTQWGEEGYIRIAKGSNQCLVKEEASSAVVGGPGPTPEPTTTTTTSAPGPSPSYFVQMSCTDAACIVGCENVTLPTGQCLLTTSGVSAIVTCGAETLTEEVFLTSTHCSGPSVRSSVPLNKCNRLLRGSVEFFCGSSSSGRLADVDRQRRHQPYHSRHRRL

`Nc1ccccc1-c1nnc(C(=O)Nc2cccc(N3CCCC3)c2)o1` [5-(2-Amino-phenyl)-[1,3,4]oxadiazole-2-carboxylic acid(3-pyrrolidin-1-yl-phenyl)-amide] and `Nc1ccccc1-c1nnc(C(=O)Nc2ccc3oc4c(c3c2)CCCC4)o1` [5-(2-Amino-phenyl)-[1,3,4]oxadiazole-2-carboxylic acid(6,7,8,9-tetrahydrodibenzofuran-2-yl)-amide] cannot be ordered by IC50: over 100 µM for the first, over 100 µM for the second.

`Cc1cc(NC(=O)c2nnc(-c3ccccc3N)o2)[nH]n1` [5-(2-Amino-phenyl)-[1,3,4]oxadiazole-2-carboxylic acid(5-methyl-2H-pyrazol-3-yl)-amide] and `CC(C)(C)c1cc(NC(=O)c2nnc(-c3ccccc3N)o2)[nH]n1` [5-(2-Amino-phenyl)-[1,3,4]oxadiazole-2-carboxylic acid(5-tert-butyl-2H-pyrazol-3-yl)-amide] cannot be ordered by IC50: over 100 µM for the first, over 50 µM for the second.

`Cc1ccc(-c2cc(NC(=O)c3nnc(-c4ccccc4N)o3)[nH]n2)cc1` [5-(2-Amino-phenyl)-[1,3,4]oxadiazole-2-carboxylic acid(5-p-tolyl-2H-pyrazol-3-yl)-amide] and `COc1ccc(-c2cc(NC(=O)c3nnc(-c4ccccc4N)o3)[nH]n2)cc1` [5-(2-Amino-phenyl)-[1,3,4]oxadiazole-2-carboxylic acid[5-(4-methoxy-phenyl)-1Hpyrazol-3-yl]-amide] cannot be ordered by IC50: over 100 µM for the first, over 100 µM for the second.

With `Nc1ccccc1-c1nnc(C(=O)Nc2cc(-c3ccccc3)n[nH]2)o1` [5-(2-Amino-phenyl)-[1,3,4]oxadiazole-2-carboxylic acid(5-phenyl-2H-pyrazol-3-yl)-amide] the IC50 was over 100 µM.
